Experimental data reported in ChEMBL document CHEMBL3872285, “Discovery of a Potent, Selective, and Orally Available PI3Kδ Inhibitor for the Treatment of Inflammatory Diseases” (ACS Med Chem Lett, 2017).

Columns and labels:
[1] = molecular target: T1, Phosphatidylinositol 4,5-bisphosphate 3-kinase catalytic subunit delta isoform (Homo sapiens, UniProt O00329); experiment: Inhibition of PI3Kdelta in human THP1 cells assessed as reduction in MCSF-stimulated akt phosphorylation at Thr308 preincubated for 30 mins followed by MCSF stimulation for 3 mins by ELISA; format: cell-based, THP-1
T1 sequence (O00329 whole entry): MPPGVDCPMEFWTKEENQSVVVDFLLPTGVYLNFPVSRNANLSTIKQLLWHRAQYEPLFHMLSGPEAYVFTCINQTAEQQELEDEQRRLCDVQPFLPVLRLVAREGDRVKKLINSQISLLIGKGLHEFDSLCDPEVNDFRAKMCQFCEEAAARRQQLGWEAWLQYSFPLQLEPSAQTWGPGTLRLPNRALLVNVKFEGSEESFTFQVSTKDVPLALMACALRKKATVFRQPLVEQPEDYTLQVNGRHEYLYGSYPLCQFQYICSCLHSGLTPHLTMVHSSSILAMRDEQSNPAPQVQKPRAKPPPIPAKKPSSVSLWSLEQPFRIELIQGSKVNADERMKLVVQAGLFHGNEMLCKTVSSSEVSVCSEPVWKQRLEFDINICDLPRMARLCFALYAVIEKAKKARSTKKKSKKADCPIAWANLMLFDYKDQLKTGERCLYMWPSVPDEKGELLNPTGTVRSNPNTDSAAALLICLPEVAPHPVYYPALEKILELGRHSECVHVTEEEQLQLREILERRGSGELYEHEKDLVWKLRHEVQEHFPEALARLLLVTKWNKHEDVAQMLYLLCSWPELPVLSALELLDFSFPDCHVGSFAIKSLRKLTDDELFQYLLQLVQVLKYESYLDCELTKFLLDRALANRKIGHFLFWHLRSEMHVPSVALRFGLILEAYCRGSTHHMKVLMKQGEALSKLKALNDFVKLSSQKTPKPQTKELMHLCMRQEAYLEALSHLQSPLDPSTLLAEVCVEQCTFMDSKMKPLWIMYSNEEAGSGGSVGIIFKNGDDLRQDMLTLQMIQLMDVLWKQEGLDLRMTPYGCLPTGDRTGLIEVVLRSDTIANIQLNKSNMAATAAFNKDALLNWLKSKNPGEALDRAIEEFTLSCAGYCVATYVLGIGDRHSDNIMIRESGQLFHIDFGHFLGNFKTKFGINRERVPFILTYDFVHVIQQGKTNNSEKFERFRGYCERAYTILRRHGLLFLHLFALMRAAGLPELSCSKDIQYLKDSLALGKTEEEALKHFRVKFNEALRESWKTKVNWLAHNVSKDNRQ
How it was run: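 THP-1 cells exposed to compound for 30 min, then stimulated with MCSF at EC80 for 3 min; lysates assayed by ELISA for pAkt (Thr308).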

[2] = molecular target: PI3-kinase p110-delta/p85-alpha (Homo sapiens, UniProt O00329); experiment: Inhibition of full length recombinant human N-terminal His6-tagged PI3K p110delta/human p85alpha expressed in baculovirus infected sf21 cells using PIP2 as substrate preincubated for 30 mins followed by substrate addition by HTRF assay
[3] = Drug metabolism in rat liver microsomes assessed as disappearance of parent compound at 5 uM after 30 mins in presence of NADPH by UPLC-MS/MS analysis
[4] = Drug metabolism in human liver microsomes assessed as disappearance of parent compound at 5 uM after 30 mins in presence of NADPH by UPLC-MS/MS analysis

PI3-kinase p110-delta/p85-alpha, sequence (P27986 whole entry, one chain of several): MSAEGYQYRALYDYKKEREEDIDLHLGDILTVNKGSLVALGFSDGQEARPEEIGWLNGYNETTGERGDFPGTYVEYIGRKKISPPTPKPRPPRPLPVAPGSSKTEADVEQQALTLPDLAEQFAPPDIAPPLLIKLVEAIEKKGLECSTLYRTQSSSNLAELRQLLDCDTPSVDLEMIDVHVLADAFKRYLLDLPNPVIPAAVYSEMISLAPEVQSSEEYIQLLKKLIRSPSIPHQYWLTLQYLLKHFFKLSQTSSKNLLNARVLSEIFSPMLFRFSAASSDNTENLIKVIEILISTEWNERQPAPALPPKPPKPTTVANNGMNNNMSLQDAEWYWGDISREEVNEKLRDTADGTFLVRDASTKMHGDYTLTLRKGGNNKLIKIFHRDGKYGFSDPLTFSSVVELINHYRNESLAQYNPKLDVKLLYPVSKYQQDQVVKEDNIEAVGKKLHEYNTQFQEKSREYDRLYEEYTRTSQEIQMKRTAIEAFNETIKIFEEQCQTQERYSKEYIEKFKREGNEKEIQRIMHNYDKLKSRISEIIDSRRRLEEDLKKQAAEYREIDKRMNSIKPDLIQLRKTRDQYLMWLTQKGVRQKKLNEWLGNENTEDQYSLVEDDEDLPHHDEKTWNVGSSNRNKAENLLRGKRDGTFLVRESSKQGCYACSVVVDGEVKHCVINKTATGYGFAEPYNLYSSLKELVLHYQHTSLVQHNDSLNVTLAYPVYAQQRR

SMILES | IC50 [1] [nM] | IC50 [2] [nM] | metabolised at 0.5 h, 5 µM [3] [%] | metabolised at 0.5 h, 5 µM [4] [%]
C[C@H](Nc1ncnc(N)c1C#N)c1nn2c(C(F)(F)F)ccc2c(=O)n1-c1ccccc1 | 380 | 71 | – | –
C[C@H](Nc1ncnc(N)c1C#N)c1nn2ccnc2c(=O)n1-c1ccccc1 | 210 | 57 | 14 | 23
C[C@H](Nc1ncnc(N)c1C#N)c1nn2ccc(CO)c2c(=O)n1-c1ccccc1 | 35 | 4.3 | 7 | 23
CC[C@@H](Nc1ncnc2[nH]cnc12)c1nn2cccc2c(=O)n1-c1ccccc1 | – | 1800 | 32 | 30
C[C@H](Nc1nc(N)nc2[nH]cnc12)c1nn2cccc2c(=O)n1-c1ccccc1 | 6.5 | 3.1 | 30 | 26
C[C@H](Nc1ncnc(N)c1C#N)c1nn2ccc(F)c2c(=O)n1-c1ccccc1 | 3.8 | 1.1 | 9 | 13
C[C@H](Nc1ncnc2[nH]cc(F)c12)c1nn2cccc2c(=O)n1-c1ccccc1 | 47 | 9 | 48 | 58
N#Cc1c(N)ncnc1NC(CO)c1nn2cccc2c(=O)n1-c1ccccc1 (single isomer, unassigned) | 51 | 13 | 24 | 31
N#Cc1c(N)ncnc1NC(CC(F)(F)F)c1nn2cccc2c(=O)n1-c1ccccc1 (centres undefined) | 1600 | 610 | – | –
Cc1ccn2nc([C@H](C)Nc3ncnc(N)c3C#N)n(-c3ccccc3)c(=O)c12 | 1.6 | 1.1 | 44 | 80
C[C@H](Nc1ncnc2[nH]ccc12)c1nn2cccc2c(=O)n1-c1ccccc1 | 150 | 52 | 44 | 49
Cc1ccn2nc(C(C)n3cnc4c(N)ncnc43)n(-c3ccccc3)c(=O)c12 (centres undefined) | – | 75 | – | –
C[C@H](Nc1ncnc(N)c1C#N)c1nn2cc(F)cc2c(=O)n1-c1ccccc1 | 51 | 17 | 23 | 34
C[C@H](Nc1cc(N)ncn1)c1nn2cccc2c(=O)n1-c1ccccc1 | – | 1200 | – | –
Cc1ccccc1-n1c(Cn2cnc3c(N)ncnc32)nn2ccc(C)c2c1=O | – | 110 | – | –
N#Cc1c(N)ncnc1NC1(c2nn3cccc3c(=O)n2-c2ccccc2)CC1 | – | 3400 | – | –
C[C@H](Nc1ncnc(N)c1C(F)(F)F)c1nn2cccc2c(=O)n1-c1ccccc1 | – | 12 | 51 | 43
C[C@H](Nc1nc(N)nc(N)n1)c1nn2cccc2c(=O)n1-c1ccccc1 | 76 | 91 | 25 | 33
N#Cc1c(N)ncnc1N1CC(F)(F)C[C@H]1c1nn2cccc2c(=O)n1-c1ccccc1 | 370 | 31 | 30 | 35
C[C@H](Nc1ccnc2ccnn12)c1nn2cccc2c(=O)n1-c1ccccc1 | – | 60 | 100 | 86
N#Cc1c(N)ncnc1N1CCC[C@H]1c1nn2cccc2c(=O)n1-c1ccccc1 | 6.6 | 4.6 | 46 | 48
CC[C@H](Nc1ncnc(N)c1C#N)c1nn2cccc2c(=O)n1-c1ccccc1 | 18 | 11 | 32 | 32
C[C@H](Nc1ncnc(N)c1F)c1nn2cccc2c(=O)n1-c1ccccc1 | 210 | 73 | – | –
CC[C@H](Nc1ncnc2[nH]cnc12)c1nn2cccc2c(=O)n1-c1ccccc1 | – | 25 | 38 | 49
